Measurements from ChEMBL document CHEMBL1123347, “Topical nonsteroidal antipsoriatic agents. 1. 1,2,3,4-Tetraoxygenated naphthalene derivatives” (J Med Chem, 1986).

Key:
[1] = Statistical significance, p values as compared to positive control by students t-test; NS=Not significant; format: ADME
Outline: (§1)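 Same arachidonic acid ear-edema model: 2 mg total topical dose in acetone, given 60 min before arachidonic acid, with 8 animals per group. Edema is measured by ear plug weight 1 h after arachidonic acid. p values come from Student's t-test against the concurrent arachidonic acid positive control. Thresholds are given as + (≤0.05) and so on.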

Mus musculus [2] = assay: Compound was tested for inhibition of arachidonic acid induced mouse ear edema at 2 mg of dose; format: functional
Outline: (§2)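 Mouse ear edema induced by arachidonic acid (dissolved in acetone at 100 mg/mL). Test agent is applied topically in acetone, 2 mg/0.02 mL per total dose, 60 min before arachidonic acid. Ear edema is read 1 h later as the weight gain of an 8-mm-diameter ear plug. It is compared with acetone-only and arachidonic acid-only controls run in the same experiment. n = 8 per group; percent inhibition is reported as mean.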

[3] = Partition coefficient (logP); format: physicochemical; conditions: octanol/water
Outline: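 Lipophilicity (log P) measured by 1-octanol-coated reversed-phase HPLC. The mobile phase is pH 7.4 PBS saturated with 1-octanol, run on RP-18 or C-18 packing. A second system is linked to the first through overlapping series. For the most lipophilic analogues that could not be detected, log P is calculated from Free-Wilson-derived substituent constants assuming additivity.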

[4] = Statistical significance (p value) compared to positive control by Students t-test; format: ADME; outline: as §1
[5] = Statistical significance, p values as compared to positive control by students t-test; I=Insoluble; format: ADME; outline: as §1
Mus musculus [6] = assay: Compound was tested for inhibition of arachidonic acid induced mouse ear edema at 2 mg of dose; I=Insoluble; format: functional, organism-based; outline: as §2

SMILES | Significance [1] | Inhibition (Mus musculus [2]) [%] | logP [3] | Significance [4] | Significance ([4]; read-out: Significance) | Significance [5] | inhibition (Mus musculus [6])
COc1c(OC)c(OC(=O)C(C)(C)C)c2cc(Cl)ccc2c1OC(=O)C(C)(C)C | Not Active | 11 | 6.6 |  |  |  | 
COc1c(OC)c(OC(=O)C(C)(C)C)c2c(Cl)cccc2c1OC(=O)C(C)(C)C | Not Active | 6 | 6.1 |  |  |  | 
COc1c(OC)c(OC(=O)C(C)(C)C)c2ccccc2c1OC(=O)C(C)(C)C | Not Active | 0 | 5.69 |  |  |  | 
CC(C)Oc1c(OC(C)C)c(OC(=O)C(C)(C)C)c2cc(Cl)ccc2c1OC(=O)C(C)(C)C |  | 26 | 7.9 | <= 0.001 |  |  | 
CCCC(=O)Oc1c(OC)c(OC)c(OC(=O)CCC)c2cc(Cl)ccc12 |  | 58 | 5.5 | <= 0.001 |  |  | 
COc1c(OC)c(OC(C)=O)c2c(C)cccc2c1OC(C)=O |  | 22 | 2.8 |  | < 0.001 |  | 
COc1c(OC)c(OC(C)=O)c2c(C#N)cccc2c1OC(C)=O |  | 24 | 2.51 | <= 0.01 |  |  | 
O=C(Oc1c(Oc2ccccc2)c(Oc2ccccc2)c(OC(=O)c2ccccc2)c2cc(Cl)ccc12)c1ccccc1 | Not Active | -1 | 8.7 |  |  |  | 
COc1ccc2c(OC(C)=O)c(OC)c(OC)c(OC(C)=O)c2c1 |  | 53 | 2.39 | <= 0.001 |  |  | 
CCC(=O)Oc1c(Oc2ccccc2)c(Oc2ccccc2)c(OC(=O)CC)c2ccccc12 |  |  | 5.8 |  |  | Insoluble | Insoluble
COc1c(OC)c(OC(=O)C(C)C)c2c(C)cccc2c1OC(=O)C(C)C | Not Active | 12 | 5 |  |  |  | 
COc1c(OC)c(OC(C)=O)c2ccccc2c1OC(C)=O |  | 19 | 2.39 | <= 0.05 |  |  | 
CCC(=O)Oc1c(OC)c(OC)c(OC(=O)CC)c2cc(OC)ccc12 |  | 49 | 3.28 | <= 0.01 |  |  | 
COc1c(OC)c(OC(C)=O)c2cc(C#N)ccc2c1OC(C)=O | Not Active | 7 | 2.28 |  |  |  | 
CC(=O)Oc1c(Oc2ccccc2)c(Oc2ccccc2)c(OC(C)=O)c2cc(Cl)ccc12 | Not Active | 5 | 5.6 |  |  |  | 
COc1c(OC)c(OC(C)=O)c2c(Sc3ccccc3)cccc2c1OC(C)=O |  | 42 | 4.2 | <= 0.001 |  |  | 
COc1c(OC)c(OC(=O)C(C)(C)C)c2cc(C)ccc2c1OC(=O)C(C)(C)C | Not Active | 11 | 6.1 |  |  |  | 
COc1ccc2c(OC(=O)C(C)(C)C)c(OC)c(OC)c(OC(=O)C(C)(C)C)c2c1 | Not Active | 3 | 5.4 |  |  |  | 
CCCC(=O)Oc1c(OC)c(OC)c(OC(=O)CCC)c2ccccc12 |  | 59 | 4.64 | <= 0.001 |  |  | 

SMILES | Significance [1] | Inhibition (Mus musculus [2]) [%] | logP [3] | Significance [4] | Significance ([4]; read-out: Significance) | Significance [5] | inhibition (Mus musculus [6])
CCCOc1c(OCCC)c(OC(C)=O)c2cc(Cl)ccc2c1OC(C)=O |  | 50 | 5.2 | <= 0.001 |  |  | 
CCCOc1c(OCCC)c(OC(=O)CCC)c2cc(Cl)ccc2c1OC(=O)CCC | Not Active | 2 | 7.6 |  |  |  | 
COc1c(OC)c(OC(=O)c2ccccc2)c2cc(Cl)ccc2c1OC(=O)c1ccccc1 |  | 18 | 6.7 | <= 0.05 |  |  | 
COc1c(OC)c(OC(=O)C(C)(C)C)c2c(C)cccc2c1OC(=O)C(C)(C)C | Not Active | 10 | 6.1 |  |  |  | 
CCC(=O)Oc1c(OC)c(OC)c(OC(=O)CC)c2c(OC)cccc12 |  | 57 | 3.44 | <= 0.001 |  |  | 
COc1c(OC)c(OC(C)=O)c2c(OC)cccc2c1OC(C)=O |  | 47 | 2.43 | <= 0.01 |  |  | 
CCC(=O)Oc1c(OC)c(OC)c(OC(=O)CC)c2cc(C)ccc12 |  | 39 | 3.9 | <= 0.001 |  |  | 
CCOc1c(OCC)c(OC(C)=O)c2cc(Cl)ccc2c1OC(C)=O |  | 38 | 4 | <= 0.001 |  |  | 
CCOc1c(OCC)c(OC(=O)C(C)(C)C)c2cc(Cl)ccc2c1OC(=O)C(C)(C)C |  | 19 | 7.4 | <= 0.001 |  |  | 
CC(=O)Oc1c(OC(C)C)c(OC(C)C)c(OC(C)=O)c2cc(Cl)ccc12 |  | 19 | 4.6 | <= 0.001 |  |  | 
CSc1c(SC)c(OC(C)=O)c2cc(Cl)ccc2c1OC(C)=O | Not Active | -2 |  |  |  |  | 
CCCC(=O)Oc1c(OC)c(OC)c(OC(=O)CCC)c2cc(C)c(C)cc12 | Not Active | 14 | 5.4 |  |  |  | 
CCC(=O)Oc1c(OC(C)C)c(OC(C)C)c(OC(=O)CC)c2cc(Cl)ccc12 | Not Active | 16 | 5.8 |  |  |  | 
CCC(=O)Oc1c(OC)c(OC)c(OC(=O)CC)c2ccccc12 |  | 33 | 3.44 | <= 0.01 |  |  | 
CCC(=O)Oc1c(OC)c(OC)c(OC(=O)CC)c2cc(C)c(C)cc12 |  | 26 | 4.2 | <= 0.001 |  |  | 
CCCC(=O)Oc1c(Oc2ccccc2)c(Oc2ccccc2)c(OC(=O)CCC)c2cc(Cl)ccc12 | Not Active | -5 | 7.7 |  |  |  | 
CCC(=O)Oc1c(OC)c(OC)c(OC(=O)CC)c2cc(Cl)ccc12 |  | 49 | 4.3 | <= 0.001 |  |  | 
CCCCOc1c(OCCCC)c(OC(C)=O)c2cc(Cl)ccc2c1OC(C)=O |  | 23 | 5.9 | <= 0.01 |  |  | 
CC(C)C(=O)Oc1c(Oc2ccccc2)c(Oc2ccccc2)c(OC(=O)C(C)C)c2cc(Cl)ccc12 | Not Active | 0 | 7.7 |  |  |  | 

SMILES | Significance [1] | Inhibition (Mus musculus [2]) [%] | logP [3] | Significance [4] | Significance ([4]; read-out: Significance) | Significance [5] | inhibition (Mus musculus [6])
CCC(=O)Oc1c(Oc2ccccc2)c(Oc2ccccc2)c(OC(=O)CC)c2cc(Cl)ccc12 | Not Active | -15 | 6.6 |  |  |  | 
CCCOc1c(OCCC)c(OC(=O)CC)c2cc(Cl)ccc2c1OC(=O)CC |  | 30 | 6.4 | <= 0.001 |  |  | 
CCCOc1c(OCCC)c(OC(=O)C(C)C)c2cc(Cl)ccc2c1OC(=O)C(C)C |  | 28 | 7.5 | <= 0.01 |  |  | 
COc1c(OC)c(OC(C)=O)c2cc(C)c(C)cc2c1OC(C)=O |  | 19 | 3.14 | <= 0.001 |  |  | 
CCOc1c(OCC)c(OC(=O)C(C)C)c2cc(Cl)ccc2c1OC(=O)C(C)C |  | 11 | 6.4 | <= 0.05 |  |  | 
COc1c(OC)c(OC(=O)C(C)C)c2cc(Cl)ccc2c1OC(=O)C(C)C |  | 23 | 5.4 | <= 0.01 |  |  | 
COc1c(OC)c(OC(C)=O)c2cc(F)ccc2c1OC(C)=O |  | 40 | 2.75 | <= 0.001 |  |  | 
COc1c(OC)c(OC(C)=O)c2cc(C)ccc2c1OC(C)=O |  | 40 | 2.86 | <= 0.001 |  |  | 
COc1c(OC)c(OC(C)=O)c2c(Cl)cccc2c1OC(C)=O | Not Active | 11 | 3.16 |  |  |  | 
COc1c(OC)c(OC(C)=O)c2c(NC(C)=O)cccc2c1OC(C)=O | Not Active | 6 | 2 |  |  |  | 
CCOc1c(OCC)c(OC(=O)CC)c2cc(Cl)ccc2c1OC(=O)CC |  | 50 | 5.2 | <= 0.001 |  |  | 
COc1c(OC)c(OC(=O)C(C)(C)C)c2cc(C)c(C)cc2c1OC(=O)C(C)(C)C | Not Active | 6 | 6.5 |  |  |  | 
COc1c(OC)c(OC(=O)C(C)(C)C)c2c(OC)cccc2c1OC(=O)C(C)(C)C |  | 29 | 5.6 | <= 0.01 |  |  | 
CCC(=O)Oc1c(OC)c(OC)c(OC(=O)CC)c2c(C)cccc12 |  | 24 | 3.9 | <= 0.01 |  |  | 
COc1c(OC)c(OC(=O)C(C)C)c2cc(C)c(C)cc2c1OC(=O)C(C)C |  | 21 | 5.3 | <= 0.001 |  |  | 
CC(C)(C)C(=O)Oc1c(Oc2ccccc2)c(Oc2ccccc2)c(OC(=O)C(C)(C)C)c2cc(Cl)ccc12 |  |  | 8.7 |  |  |  | Insoluble
COc1c(OC)c(OC(=O)C(C)C)c2ccccc2c1OC(=O)C(C)C |  | 53 | 4.61 | <= 0.001 |  |  | 
CCCOc1c(OCCC)c(OC(=O)C(C)(C)C)c2cc(Cl)ccc2c1OC(=O)C(C)(C)C |  | 16 | 8.5 | <= 0.05 |  |  | 
COc1c(OC)c(OC(C)=O)c2cc(Br)ccc2c1OC(C)=O |  | 42 | 3.39 | <= 0.001 |  |  | 
